From ChEMBL document CHEMBL4706495, “A novel class of small molecule inhibitors with radioprotective properties” (Eur J Med Chem, 2020)

Legend:
Jurkat [1] = experiment: Cytotoxicity against human Jurkat cells assessed as cell viability at 10 uM measured after 48 hrs by WST-1 assay relative to control; assay type: functional; details: read-out: Activity
In short: (§1)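 Ten-line human panel (9 cancer, 1 non-cancerous). Cells were seeded at a pre-established optimal density (500–30 × 10³ per well) and settled overnight. Compounds came from 10 mM DMSO stocks and were tested at two concentrations. WST-1 readout followed the manufacturer's protocol at the end of cultivation. Viability is expressed as % of untreated control cells, mean of three independent experiments.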

MOLT-4 [2] = experiment: Cytotoxicity against human MOLT-4 cells assessed as cell viability at 10 uM measured after 48 hrs by WST-1 assay relative to control; assay type: functional; details: read-out: Activity; in short: as §1
A549 [3] = experiment: Cytotoxicity against human A549 cells assessed as cell viability at 10 uM measured after 48 hrs by WST-1 assay relative to control; assay type: functional; details: read-out: Activity; in short: as §1
HT-29 [4] = experiment: Cytotoxicity against human HT-29 cells assessed as cell viability at 10 uM measured after 48 hrs by WST-1 assay relative to control; assay type: functional; details: read-out: Activity; in short: as §1
PANC-1 [5] = experiment: Cytotoxicity against human PANC-1 cells assessed as cell viability at 10 uM measured after 48 hrs by WST-1 assay relative to control; assay type: functional; details: read-out: Activity; in short: as §1
A2780 [6] = experiment: Cytotoxicity against human A2780 cells assessed as cell viability at 10 uM measured after 48 hrs by WST-1 assay relative to control; assay type: functional; details: read-out: Activity; in short: as §1
HeLa [7] = experiment: Cytotoxicity against human HeLa cells assessed as cell viability at 10 uM measured after 48 hrs by WST-1 assay relative to control; assay type: functional; details: read-out: Activity; in short: as §1
MCF7 [8] = experiment: Cytotoxicity against human MCF7 cells assessed as cell viability at 10 uM measured after 48 hrs by WST-1 assay relative to control; assay type: functional; details: read-out: Activity; in short: as §1
SAOS-2 [9] = experiment: Cytotoxicity against human SAOS-2 cells assessed as cell viability at 10 uM measured after 48 hrs by WST-1 assay relative to control; assay type: functional; details: read-out: Activity; in short: as §1
[10] = Cytotoxicity against human MRC5 cells assessed as cell viability at 10 uM measured after 48 hrs by WST-1 assay relative to control; assay type: cell-based; details: read-out: Activity; in short: as §1
Jurkat [11] = experiment: Cytotoxicity against human Jurkat cells assessed as cell viability at 100 uM measured after 48 hrs by WST-1 assay relative to control; assay type: functional; details: read-out: Activity; in short: as §1
MOLT-4 [12] = experiment: Cytotoxicity against human MOLT-4 cells assessed as cell viability at 100 uM measured after 48 hrs by WST-1 assay relative to control; assay type: functional; details: read-out: Activity; in short: as §1
A549 [13] = experiment: Cytotoxicity against human A549 cells assessed as cell viability at 100 uM measured after 48 hrs by WST-1 assay relative to control; assay type: functional; details: read-out: Activity; in short: as §1
HT-29 [14] = experiment: Cytotoxicity against human HT-29 cells assessed as cell viability at 100 uM measured after 48 hrs by WST-1 assay relative to control; assay type: functional; details: read-out: Activity; in short: as §1
PANC-1 [15] = experiment: Cytotoxicity against human PANC-1 cells assessed as cell viability at 100 uM measured after 48 hrs by WST-1 assay relative to control; assay type: functional; details: read-out: Activity; in short: as §1
A2780 [16] = experiment: Cytotoxicity against human A2780 cells assessed as cell viability at 100 uM measured after 48 hrs by WST-1 assay relative to control; assay type: functional; details: read-out: Activity; in short: as §1
HeLa [17] = experiment: Cytotoxicity against human HeLa cells assessed as cell viability at 100 uM measured after 48 hrs by WST-1 assay relative to control; assay type: functional; details: read-out: Activity; in short: as §1
MCF7 [18] = experiment: Cytotoxicity against human MCF7 cells assessed as cell viability at 100 uM measured after 48 hrs by WST-1 assay relative to control; assay type: functional; details: read-out: Activity; in short: as §1
SAOS-2 [19] = experiment: Cytotoxicity against human SAOS-2 cells assessed as cell viability at 100 uM measured after 48 hrs by WST-1 assay relative to control; assay type: functional; details: read-out: Activity; in short: as §1
[20] = Cytotoxicity against human MRC5 cells assessed as cell viability at 100 uM measured after 48 hrs by WST-1 assay relative to control; assay type: cell-based; details: read-out: Activity; in short: as §1
A549 [21] = experiment: Cytotoxicity against human A549 cells assessed as reduction in cell viability incubated for 24 hrs by MTT assay; assay type: functional, cell-based; details: A549, 24 h
In short: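 A-549 cells in DMEM with 10% FBS and 1% penicillin-streptomycin were attached overnight. Compounds were prepared in PBS and serially diluted in DMEM, then incubated 24 h. Viability was read by colorimetric MTT reduction against an untreated control on each plate (100%). IC50 came from four-parameter nonlinear regression of the log concentration-response curve, mean ± SEM. MTC is the highest concentration not differing from control (t-test).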

A549 [22] = experiment: Cytotoxicity against human A549 cells assessed as maximum tolerated concentration incubated for 24 hrs by MTT assay; assay type: functional
In short: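 A-549 cells in DMEM with 10% FBS and 1% penicillin-streptomycin, left to attach overnight. Compounds made up in PBS, serially diluted in DMEM, incubated 24 h, then viability read by MTT reduction against untreated controls on each plate. MTC taken as the highest concentration showing no significant difference from non-treated control (t-test).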

MOLT-4 [23] = experiment: Radioprotective activity against gamma irradiation-induced apoptosis in human MOLT-4 cells assessed as viable cells at 100 uM pretreated with compound for 1 hr followed by gamma irradiation and measured after 24 hrs by annexinV/propidium iodide staining based flow cytometry (reference value: 40 %); assay type: functional; details: MOLT-4, light or radiation study, time 25 hrs, read-out: Activity
[24] = Toxicity in C57Bl/6 mouse assessed as mouth death at 100 mg/kg, ip measured after 30 days; assay type: organism-based; details: in vivo, 720 h, time 30 day
In short: (§2)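 Safety in C57Bl/6 mice (27 ± 3 g) given a single 100 mg/kg i.p. injection without irradiation. Deaths, adverse effects and body weight followed over 30 days against an untreated control group. Weight reported as change from day 0.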

[25] = Toxicity in C57Bl/6 mouse assessed as adverse effects at 100 mg/kg, ip measured after 30 days; assay type: organism-based; details: in vivo, 720 h, time 30 day; in short: as §2
[26] = Toxicity in C57Bl/6 mouse assessed as average body weight at 100 mg/kg, ip and measured immediately (reference value: 26.3 +/- 2.4 g); assay type: organism-based; details: in vivo
[27] = Toxicity in C57Bl/6 mouse assessed as average body weight at 100 mg/kg, ip measured after 30 days (reference value: 27 +/ 3.2 g); assay type: organism-based; details: in vivo, 720 h, time 30 day
[28] = Toxicity in C57Bl/6 mouse assessed as change in body weight at 100 mg/kg, ip measured after 30 days (reference value: 103 +/- 12 %); assay type: organism-based; details: in vivo, 720 h, time 30 day
Mus musculus [29] = experiment: Radioprotective activity in C57Bl/6 mouse assessed as median survival time at 100 mg/kg, ip administered 5 min prior to gamma-irradation at 8.5 Gy and measured after 30 days (reference value: 12 days); assay type: functional
Mus musculus [30] = experiment: Radioprotective activity in C57Bl/6 mouse assessed as average body weight at 100 mg/kg, ip administered 5 min prior to gamma-irradation at 8.5 Gy and measured immediately (reference value: 25.4 +/- 2.6 g); assay type: functional
Mus musculus [31] = experiment: Radioprotective activity in C57Bl/6 mouse assessed as average body weight at 100 mg/kg, ip administered 5 min prior to gamma-irradation at 8.5 Gy and measured after 30 days; assay type: functional
Mus musculus [32] = experiment: Radioprotective activity in C57Bl/6 mouse assessed as body weight gain at 100 mg/kg, ip administered 5 min prior to gamma-irradation at 8.5 Gy measured after 30 days relative to control; assay type: functional
[33] = Immuno-toxicity in C57Bl/6 mouse assessed as decrease in absolute number of lymphocytes at 100 mg/kg, ip measured after 12 days post-treatment by flow cytometry; assay type: organism-based; details: in vivo, 288 h, time 12 day

For `C=CCc1ccc(OCC(O)CN2CCN(CCO)CC2)c(OC)c1` (stereo not drawn), the viability at 10 µM (Jurkat [1]) was 110%, the viability at 10 µM (MOLT-4 [2]) was 104% and the viability at 10 µM (A549 [3]) was 91%. For the same compound, the viability at 10 µM (HT-29 [4]) was 109%, the viability at 10 µM (PANC-1 [5]) was 101% and the viability at 10 µM (A2780 [6]) was 97%. The viability at 10 µM (HeLa [7]) was 100%, the viability at 10 µM (MCF7 [8]) was 99% and the viability at 10 µM (SAOS-2 [9]) was 112%. The viability at 48 h, 10 µM [10] was 94%, the viability at 100 µM (Jurkat [11]) was 83% and the viability at 100 µM (MOLT-4 [12]) was 65%. The viability at 100 µM (A549 [13]) was 105%, the viability at 100 µM (HT-29 [14]) was 102% and the viability at 100 µM (PANC-1 [15]) was 116%. For the same compound, the viability at 100 µM (A2780 [16]) was 85%, the viability at 100 µM (HeLa [17]) was 99% and the viability at 100 µM (MCF7 [18]) was 89%. For the same compound, the viability at 100 µM (SAOS-2 [19]) was 75%, the viability at 48 h, 100 µM [20] was 103% and the IC50 (A549 [21]) was 1120 µM. For the same compound, the MTD (A549 [22]) was 0.2 mM, the viability at 100 µM (MOLT-4 [23]) was 52% and the Activity [24] was “Non-Toxic”. The Activity [25] was “Non-Toxic”, the Activity [26] was 25.7 g and the Activity [27] was 27 g. The Activity [28] was 105%, the MST (Mus musculus [29]) was 12 days and the Activity (Mus musculus [30]) was 25.1 g. The Activity (Mus musculus [31]) was 27.3 g, the Activity (Mus musculus [32]) was 103% and the Activity [33] was “Toxic”.
